{"source": "PubChem BioAssay AID651560", "about": "(Sanford-Burnham Center for Chemical Genomics, 2012)", "note": "The campaign covered roughly 360,000 compounds. About 820 (0.23%) were called active.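 The calls were made as follows: active = compounds that cut the enzyme signal by at least half of the control window in the single-dose screen; inactive = the rest.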 Shown is part of a subset that was picked to be rich in actives."}
{"target": "Low molecular weight phosphotyrosine protein phosphatase (Homo sapiens) (UniProt P24666)", "sequence (P24666 whole entry, looked up)": "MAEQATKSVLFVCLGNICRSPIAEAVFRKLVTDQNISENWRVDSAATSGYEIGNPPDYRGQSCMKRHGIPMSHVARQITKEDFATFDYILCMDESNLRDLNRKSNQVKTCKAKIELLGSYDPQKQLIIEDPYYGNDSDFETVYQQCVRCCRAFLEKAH", "assay": "inhibition of human LMPTP-A enzyme – biochemical, fluorescence intensity, uHTS, primary screen (AID 651560);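 also: plate controls were DMSO wells with enzyme plus substrate for no effect and substrate without enzyme for full effect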", "conditions": "recombinant LMPTP-A, OMFP fluorogenic substrate, at 20 µM, active compounds read high", "procedure,_shortened": "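Material: LMPTP-A; amount: 0.625 nM enzyme; doses: single 20 µM dose; times: reaction 50 min, room temperature, dark; technique: fluorescence intensity of OMFP turnover product; benchmarks: no-enzyme and uninhibited controls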"}
{"compound": "Cc1cc2c(cc1C)N(C(=O)CN1C(=O)c3ccccc3C1=O)C(C)(C)c1ssc(=S)c1-2", "inhibition": "2.43% (inactive)"}
{"compound": "Cc1ccccc1NC(=O)Cc1nc(COC(=O)CNC(=O)c2ccc(Cl)cc2Cl)cs1", "inhibition": "0.684% (inactive)"}
{"compound": "CCC(C)N(C(=O)COC(=O)c1nc(Cl)ccc1Cl)C1CCS(=O)(=O)C1", "note": "(centres undefined)", "inhibition": "-0.848% (inactive)"}
{"compound": "CC(CO)NCC12CC3CC(CC(C3)C1)C2", "note": "(centres undefined)", "inhibition": "-1.02% (inactive)"}
{"compound": "O=C(COc1ccc(Cl)cc1Cl)NCCCNC(=O)c1cnccn1", "inhibition": "-0.724% (inactive)"}
{"compound": "CS(=O)(=O)N1CCCCC1c1cc(C(=O)NCc2ccccc2)no1", "note": "(centres undefined)", "inhibition": "-1.43% (inactive)"}
{"compound": "COc1ccc(-c2oc3ncn(Cc4ccco4)c(=N)c3c2-c2ccc(OC)cc2)cc1", "inhibition": "3.1% (inactive)"}
{"compound": "COc1ccc(NC(=O)c2cc(=O)[nH]c3ccccc23)cc1S(=O)(=O)N1CCOCC1", "inhibition": "-0.651% (inactive)"}
{"compound": "COc1ccc(C#Cc2c(-c3ccc(OC)cc3)oc3ccc(-c4ccc5c(c4)OCO5)cc23)cc1", "inhibition": "0.696% (inactive)"}
{"compound": "O=C(NN=Cc1ccccc1O)NN=Cc1ccccc1O", "inhibition": "61.8% (active)"}
{"compound": "COc1ccc2c(C)c(CCC(=O)NC3CC3)c(=O)oc2c1C", "inhibition": "-1.16% (inactive)"}
{"compound": "Cc1cccc(NC(=S)N(CCN(C)C)C(C)c2ccco2)c1", "note": "(centres undefined)", "inhibition": "-1.32% (inactive)"}
{"compound": "C[C@H]1CN([C@@H](C)CO)S(=O)(=O)c2ccc(-c3cccc(F)c3)cc2O[C@@H]1CN(C)C", "inhibition": "-1.08% (inactive)"}
{"compound": "O=C(CN1CCN(C(=O)c2ccco2)CC1)Nc1ccc2c(c1)OCO2", "inhibition": "-0.639% (inactive)"}
{"compound": "c1ccc(-c2cc(N3CCCCC3)c3ccccc3n2)cc1", "inhibition": "67.2% (active)"}
{"compound": "NS(=O)(=O)c1ccc(NC(=S)NNC(=O)c2cccs2)cc1", "inhibition": "-0.673% (inactive)"}
{"compound": "CCCOc1ccc(C2C(C(=O)c3ccc(C)o3)=C(O)C(=O)N2CCCn2ccnc2)cc1", "note": "(centres undefined)", "inhibition": "20.9% (inactive)"}
{"compound": "Cn1c(CN2CCOCC2)nc2cc(NC(=O)c3ccc(Cl)cc3)ccc21", "inhibition": "-0.278% (inactive)"}
{"compound": "O=C(Nc1ccc(C2CC2(Cl)Cl)cc1)c1cccc([N+](=O)[O-])c1", "note": "(centres undefined)", "inhibition": "2.23% (inactive)"}
{"compound": "COc1cnc(SCc2ccc(Cl)c(Cl)c2)nc1Cl", "inhibition": "3.06% (inactive)"}
{"compound": "Nc1ccc(Cl)c(S(=O)(=O)Nc2ccccc2Cl)c1", "inhibition": "-0.587% (inactive)"}
{"compound": "CCOC(=O)N1CCN(Cc2nc3ccc([N+](=O)[O-])cc3c(=O)n2-c2cccc(OC)c2)CC1", "inhibition": "-0.855% (inactive)"}
{"compound": "O=c1cc(CO)oc(C(Nc2cccc([N+](=O)[O-])c2)c2ccccn2)c1O", "note": "(centres undefined)", "inhibition": "-1.69% (inactive)"}
{"compound": "COC(=O)CN1C(C)=Nc2ccc(Br)cc2C1c1ccccc1", "note": "(centres undefined)", "inhibition": "-0.193% (inactive)"}
{"compound": "CCSc1nc(=S)n(CC)c(C)c1C(C)=O", "inhibition": "-0.754% (inactive)"}
{"compound": "N#Cc1cc([N+](=O)[O-])ccc1Oc1cccc(/C=N/NC(=O)c2ccc(Cl)cc2)c1", "inhibition": "0.464% (inactive)"}
{"compound": "CCn1ccnc1CNC(=O)CC1C(=O)NCCN1CCCc1ccccc1", "note": "(centres undefined)", "inhibition": "-2.22% (inactive)"}
{"compound": "CCOC(=O)N1CCN(C(=S)Nc2ccc(C)cc2C)CC1", "inhibition": "-1.47% (inactive)"}
{"compound": "O=C(COC(=O)C1CC2CCCC(C1)C2=O)NC(=O)c1ccccc1", "note": "(centres undefined)", "inhibition": "-0.507% (inactive)"}
{"compound": "CCOC(=O)C1CCN(C(=O)c2ccc3c(=O)n4nc(Nc5ccccc5CC)sc4nc3c2)CC1", "inhibition": "1.95% (inactive)"}
{"compound": "Cc1cccc(C)c1NC1=NC(=S)N(c2ccc(N(C)C)cc2)C1(C)C", "inhibition": "-0.864% (inactive)"}
{"compound": "Cc1cc(N2C(=O)C(O)=C(C(=O)c3ccc(C)o3)C2c2ccc(OCc3ccccc3)cc2)no1", "note": "(centres undefined)", "inhibition": "52.5% (active)"}
{"compound": "COC(=O)c1c(NC(=O)CN(c2ccc(C)c(C)c2)S(C)(=O)=O)sc2c1CCCC2", "inhibition": "1.37% (inactive)"}
{"compound": "CCN1/C(=C\\c2ccc3ccccc3[n+]2CC)Sc2cc(C)ccc21", "inhibition": "63.9% (active)"}
{"compound": "C=CCn1c(=O)c(C(=O)NCc2ccc3c(c2)OCO3)c(O)c2ccccc21", "inhibition": "2.01% (inactive)"}
{"compound": "CNc1cnc(-c2cc(OC)c(OC)c(OC)c2)cn1", "inhibition": "0.718% (inactive)"}
{"compound": "N#CCSc1nn(-c2ccc(F)cc2)c(=S)s1", "inhibition": "-0.858% (inactive)"}
{"compound": "Cc1csc(NC(=O)CSc2nnc(-c3cccnc3)o2)n1", "inhibition": "-0.391% (inactive)"}
{"compound": "C[C@@H]1CN([C@@H](C)CO)C(=O)CCCn2nncc2CO[C@@H]1CN(C)S(=O)(=O)c1ccc(-c2ccccc2)cc1", "inhibition": "-1.91% (inactive)"}
{"compound": "CCCCNC(=O)Cn1nc(C)c(S(=O)(=O)N2CCOCC2)c1C", "inhibition": "-0.848% (inactive)"}
{"compound": "Nc1nc(C23CC4CC(CC(C4)C2)C3)cs1", "inhibition": "-0.25% (inactive)"}
{"compound": "CCCc1ccc(-c2c(C)sc(NC(=O)c3ccnn3C)c2C#N)cc1", "inhibition": "1.55% (inactive)"}
{"compound": "Cc1ccc(C(=O)NNC(=O)c2cc3cc4ccccc4nc3s2)cc1", "inhibition": "50.6% (active)"}
{"compound": "Cc1ccc(Cc2c(-c3ccc(Cl)cc3)nc3c4ccccc4ccn23)cc1", "inhibition": "6.26% (inactive)"}
{"compound": "O=C(COc1ccc([N+](=O)[O-])cc1)Nc1cccc(C(=O)Nc2ccccc2C(=O)O)c1", "inhibition": "0.459% (inactive)"}
{"compound": "COc1ccc(Cc2nnc(NC(=O)Cc3cccs3)s2)cc1", "inhibition": "76.7% (active)"}
{"compound": "CCN(CCn1cccn1)Cc1cn[nH]c1-c1ccc(OC)cc1F", "inhibition": "-1.15% (inactive)"}
{"compound": "Cn1c(=O)cc(OCC(=O)N2CCN(c3ccccc3F)CC2)c2ccccc21", "inhibition": "-0.233% (inactive)"}
{"compound": "O=C(Nc1ccncc1)c1cc(-c2ccccn2)nc2ccc(Br)cc12", "inhibition": "51.5% (active)"}
{"compound": "COc1ccc(CCNc2ncnc3c2nnn3Cc2ccccc2)cc1", "inhibition": "1.88% (inactive)"}
{"compound": "COCCNc1nc(-c2ccccc2)nc2c1oc1ccccc12", "inhibition": "2% (inactive)"}
{"compound": "COc1cc(NC(=S)N2CCCC(C)C2)c(OC)cc1Cl", "note": "(centres undefined)", "inhibition": "0.265% (inactive)"}
{"compound": "O=C1NC(O)CCN1C1CC(O)C(CO)O1", "note": "(centres undefined)", "inhibition": "-0.47% (inactive)"}
{"compound": "Brc1cnc2ccccc2c1N1CCCCC1", "inhibition": "4.39% (inactive)"}
{"compound": "O=C(COC(=O)C1CCCCC1)Nc1ccc([N+](=O)[O-])cc1", "inhibition": "0.534% (inactive)"}
{"compound": "CN(CCC1CCOCC1)C(=O)CC1C(=O)NCCN1Cc1cccc(F)c1", "note": "(centres undefined)", "inhibition": "-1.38% (inactive)"}
{"compound": "C/C(=N\\Nc1nc2ccccc2[nH]1)c1cccs1", "inhibition": "1.27% (inactive)"}
{"compound": "CC(C)(Oc1ccc(Cl)cc1)C(=O)OCC(=O)NCCc1ccc(S(N)(=O)=O)cc1", "inhibition": "-0.949% (inactive)"}
{"compound": "COc1ccc(CC(NC(C)=O)C(=O)NC2CCN(C(=O)c3ccc(Cl)cc3)CC2)cc1", "note": "(centres undefined)", "inhibition": "0.435% (inactive)"}
{"compound": "Cc1ccc(N2C(=O)C3C4C=CC(CC4)C3C2=O)cc1Br", "note": "(centres undefined)", "inhibition": "-1.41% (inactive)"}
{"compound": "CCOC(=O)c1sc2nc(C)nc(SCC(N)=O)c2c1C", "inhibition": "-0.32% (inactive)"}
{"compound": "O=C(COc1ccc(/C=N/NC(=O)c2ccc(O)cc2)cc1)Nc1ccc([N+](=O)[O-])cc1", "inhibition": "71.4% (active)"}
{"compound": "O=c1c2ccccc2nnn1CSc1nc2sc3c(c2c(=O)n1CC1CCCO1)CCC3", "note": "(centres undefined)", "inhibition": "4.21% (inactive)"}
{"compound": "Cc1ccc(S(=O)(=O)N[C@@H](Cc2ccccc2)C(=O)N2CCC(C(=O)N[C@H](C(=O)O)C(C)O)CC2)cc1", "note": "(some centres undefined)", "inhibition": "-1.25% (inactive)"}
{"compound": "CCCc1nc(-c2cc3cc(C)ccc3[nH]c2=O)no1", "inhibition": "-2.23% (inactive)"}
{"compound": "O=C(Nc1cc(S(=O)(=O)N2CCOCC2)ccc1N1CCOCC1)c1c(F)cccc1Cl", "inhibition": "-0.613% (inactive)"}
{"compound": "O=C(Nc1cccc(Cl)c1)C1CCCN(c2cnccn2)C1", "note": "(centres undefined)", "inhibition": "-0.511% (inactive)"}
{"compound": "CCCc1c(C)nc2scc(-c3ccc(Cl)cc3)n2c1=O", "inhibition": "-0.6% (inactive)"}
{"compound": "CCOCCCNc1nc(-c2ccccc2)nc2ccccc12", "inhibition": "57.8% (active)"}
{"compound": "COc1ccc(CC(=O)Nc2sc(Cc3ccccc3)c(C)c2C(N)=O)cc1", "inhibition": "0.191% (inactive)"}
{"compound": "Cc1cc(-c2nc(C)c(-c3nnc(SCC(=O)Nc4ccccc4)n3C)s2)no1", "inhibition": "-0.511% (inactive)"}
{"compound": "CCOCCCNS(=O)(=O)Cc1ccccc1", "inhibition": "-0.147% (inactive)"}
{"compound": "CC1C(=O)N(Cc2cn(CC3CCCCC3)nn2)CCS(=O)(=O)N1Cc1ccc(-c2cccc(N(C)C)c2)cc1", "note": "(centres undefined)", "inhibition": "2.27% (inactive)"}
{"compound": "Cc1cc(F)ccc1NC(=O)C(C)n1c2ccccc2c2nc(=O)cc(C)n21", "note": "(centres undefined)", "inhibition": "-1.13% (inactive)"}
{"compound": "CCOc1ccc(N(CC(=O)NC2CCCCCC2)S(=O)(=O)c2c(C)[nH]c(=O)[nH]c2=O)cc1", "inhibition": "-1.41% (inactive)"}
{"compound": "FC(F)(F)c1cccc(-c2nc(COc3ccc(Cl)cc3Cl)no2)c1", "inhibition": "2.97% (inactive)"}
{"compound": "CC1(C)CC(=O)C2=C(C1)N=C1SCCC(=O)N1C2c1ccc(C(F)(F)F)cc1", "note": "(centres undefined)", "inhibition": "0.279% (inactive)"}
{"compound": "Cn1c(SCC(=O)Nc2ccc(Cl)cc2)nc(O)cc1=O", "inhibition": "-0.456% (inactive)"}
{"compound": "O=c1c(Cl)c(NCc2ccc(F)cc2Cl)cnn1C12CC3CC(CC(C3)C1)C2", "inhibition": "1.08% (inactive)"}
{"compound": "COc1ccc(OC)c(Nc2nc(-c3ccc(O)c(O)c3)cs2)c1", "inhibition": "62.5% (active)"}
{"compound": "C[C@@H](C(=O)Nc1ccc2ccccc2c1)[C@@H]1C[C@@]1(C)[C@@H](NC(=O)c1cccnc1)c1ccccc1", "inhibition": "0.267% (inactive)"}
{"compound": "COCc1ccc(CN2CCC(Oc3ccc(C(=O)NCc4ccccn4)cc3)CC2)o1", "inhibition": "-0.769% (inactive)"}
{"compound": "O=c1ccc2c(-c3ccccc3S(=O)(=O)O)c3ccc(O)c(O)c3oc-2c1O", "inhibition": "58.1% (active)"}
{"compound": "CCN(CC)Cc1nc2sc(C)c(C)c2c(=O)[nH]1", "inhibition": "-1.11% (inactive)"}
